Activity calls are given as the source filed them. No cut-off for these calls is given here.
Legend:
[1] = test system: AEC; test: Antiproliferative activity against 10% FBS-induced BAEC at 500 uM after 24 hrs assessed by inhibition of [3H]thymidine uptake relative to control; assay type: functional, Bos taurus; design: scale not given: the % may be the effect or the level left
Summary of the method: (§1)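 Bovine aortic endothelial cells seeded at 30,000 cells/well in complete medium (10% foetal bovine serum) and allowed 24 h adhesion. Compounds then added and cells cultured 20 h at 37 °C, 5% CO2. [3H]thymidine pulse for a further 4 h (24 h total exposure). Cells lysed with 0.1 N NaOH and incorporated label counted by scintillation. Values are % of control-treated cells, mean ± SEM of three separate experiments, each in triplicate.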

[2] = test system: AEC; test: Antiproliferative activity against 10% FBS-induced BAEC upto 80 uM after 24 hrs assessed by inhibition of [3H]thymidine uptake; assay type: functional, cell-based; details: Bos taurus; summary of the method: as §1
[3] = test system: AEC; test: Antiproliferative activity against 10% FBS-induced BAEC at 100 uM after 24 hrs assessed by inhibition of [3H]thymidine uptake; assay type: functional, Bos taurus; design: scale not given: the % may be the effect or the level left; summary of the method: as §1
[4] = test system: AEC; test: Antiproliferative activity against 10% FBS-induced BAEC at 500 uM after 24 hrs assessed by inhibition of [3H]thymidine uptake; assay type: functional, Bos taurus; design: scale not given: the % may be the effect or the level left; summary of the method: as §1
[5] = test system: AEC; test: Antiproliferative activity against 10% FBS-induced BAEC at 3.3 uM after 24 hrs assessed by inhibition of [3H]thymidine uptake; assay type: functional, cell-based; details: Bos taurus; summary of the method: as §1
[6] = test system: AEC; test: Antiproliferative activity against 10% FBS-induced BAEC at 16 uM after 24 hrs assessed by inhibition of [3H]thymidine uptake; assay type: functional, Bos taurus; design: scale not given: the % may be the effect or the level left; summary of the method: as §1
[7] = test system: AEC; test: Antiproliferative activity against bFGF-stimulated BAEC at 80 uM after 48 hrs assessed by inhibition of [3H]thymidine uptake; assay type: functional, cell-based; details: Bos taurus
Summary of the method: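 BAECs seeded at 30,000 cells/well and starved 24 h in 0.5% foetal bovine serum. Then incubated 48 h with bFGF (10 ng/mL) with or without compound. [3H]thymidine (2 µCi/mL) added for the last 4 h. Lysis in 0.1 N NaOH, scintillation counting. Triplicate values from three separate experiments; Student's t test against control and against bFGF treatment.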

[8] = test system: AEC; test: Antiproliferative activity against 10% FBS-induced BAEC at 80 uM after 24 hrs assessed by inhibition of [3H]thymidine uptake; assay type: functional, Bos taurus; design: scale not given: the % may be the effect or the level left; summary of the method: as §1

`C#Cc1ccsc1C(=O)N[C@@H]1O[C@H](CO)[C@@H](O)[C@H](O)[C@H]1O` was tested, and the Activity [1] was 79.75%.

`C#Cc1csc(C(=O)N[C@@H]2O[C@H](CO)[C@@H](O)[C@H](O)[C@H]2O)c1` gave an Activity [1] of 71%.

Molecule `Cc1ccsc1C(=O)N[C@@H]1O[C@H](CO)[C@@H](O)[C@H](O)[C@H]1O` has an Activity [1] of 84%.

`CCc1ccc(C(=O)N[C@@H]2O[C@H](CO)[C@@H](O)[C@H](O)[C@H]2O)s1` was tested, and the Activity [2] was “inactive” and the Activity [1] was 80.3%.

`O=C(N[C@@H]1O[C@H](CO)[C@@H](O)[C@H](O)[C@H]1O)c1sccc1Br` gave an Activity [1] of 75.4%, an Activity [3] of 10% and an Activity [4] of 25%.

`Cc1ccc(C(=O)N[C@@H]2O[C@H](CO)[C@@H](O)[C@H](O)[C@H]2O)s1` was tested, and the Activity [1] was 83%.

With `O=C(N[C@@H]1O[C@H](CO)[C@@H](O)[C@H](O)[C@H]1O)c1cccs1` the Activity ([1]; Bos taurus) was “inactive”.

In the case of `O=C(N[C@@H]1O[C@H](CO)[C@@H](O)[C@H](O)[C@H]1O)c1ccc(Br)s1`, the Activity [1] is reported as 65%.

In the case of `CCc1ccc(C(=O)N[C@@H]2O[C@H](COC(C)=O)[C@@H](OC(C)=O)[C@H](OC(C)=O)[C@H]2OC(C)=O)s1`, the Activity [5] is reported as “inactive”, the Activity [6] is reported as 21% and the Activity [7] is reported as “Active”. The Activity [8] was 41%.
